Compound activity (PubChem)
Shown are actives, neighbours in structure and some others; about 3.7% of the full set was active somewhere.
KCNK3 inh – human KCNK3 channel inhibitors, primary screen, CHO cells, FluxOR thallium flux, B-score; Potassium channel subfamily K member 3 (Homo sapiens), O14649; FluxOR fluorescence; active compounds read low; B-score at 10 µM; 340,000 tested, 0.84% active;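 active = B-score under library mean minus 4 SD, starting fluorescence ratio at most library mean plus 5 SD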;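 note: more negative B-score means stronger inhibition of thallium flux through KCNK3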
hERG protect – hERG rescue from dofetilide block, primary screen, cell-based, CHO-hERG, FluxOR thallium flux, dofetilide IC70; 310,000 tested, 0.51% active; activation (rescue from dofetilide block), less the hit threshold, % at 10 µM; AID 1511, 2009; Voltage-gated inwardly rectifying potassium channel KCNH2 (Homo sapiens), Q12809; dofetilide IC70 present;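 active = activation above the mean of controls blocked by dofetilide plus 5 SD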;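 note: thallium influx through hERG after potassium depolarization seen as dye fluorescence rise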
KCNQ1 inh – inhibitors of human KCNQ1 channel, primary screen, cell-based, thallium flux, high-throughput; Potassium voltage-gated channel subfamily KQT member 1 (Homo sapiens), P51787; CHO-K1 KCNQ1, FluxOR thallium flux fluorescence; active compounds read high; B-score at 10 µM; 310,000 tested, 1.3% active;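 active = compounds whose thallium flux B-score, printed positive for inhibition, exceeds three library SD while starting fluorescence stays within three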;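 note: channel opened by potassium depolarization with thallium stimulus after 20 min compound exposure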
Target sequence (P51787 whole entry, looked up): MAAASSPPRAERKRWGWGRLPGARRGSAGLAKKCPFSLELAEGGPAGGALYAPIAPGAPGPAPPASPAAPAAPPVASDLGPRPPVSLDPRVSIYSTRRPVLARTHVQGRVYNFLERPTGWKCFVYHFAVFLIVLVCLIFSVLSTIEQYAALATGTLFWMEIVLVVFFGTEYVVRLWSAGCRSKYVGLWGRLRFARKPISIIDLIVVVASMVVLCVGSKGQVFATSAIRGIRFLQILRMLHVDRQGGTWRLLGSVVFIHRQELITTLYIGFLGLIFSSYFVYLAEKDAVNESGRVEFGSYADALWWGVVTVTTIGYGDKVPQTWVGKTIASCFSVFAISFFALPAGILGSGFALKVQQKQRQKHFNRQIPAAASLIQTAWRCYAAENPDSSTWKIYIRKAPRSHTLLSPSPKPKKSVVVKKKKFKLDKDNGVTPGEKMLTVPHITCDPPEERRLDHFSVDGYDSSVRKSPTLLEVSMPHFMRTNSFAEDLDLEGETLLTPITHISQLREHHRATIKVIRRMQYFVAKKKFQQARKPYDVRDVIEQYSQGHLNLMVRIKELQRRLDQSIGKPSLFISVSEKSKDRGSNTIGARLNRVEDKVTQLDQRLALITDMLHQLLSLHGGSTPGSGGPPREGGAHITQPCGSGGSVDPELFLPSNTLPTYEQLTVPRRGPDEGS
KCNQ1 act – potentiators or activators of KCNQ1 channel, primary screen, cell-based, thallium flux, high-throughput. Potassium voltage-gated channel subfamily KQT member 1 (Homo sapiens), P51787. CHO-K1 KCNQ1, thallium flux FluxOR fluorescence; active compounds read high. B-score at 10 µM. 310,000 tested, 0.35% active;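 active = fluorescence ratio B-score, a plate-corrected score, at least three library SD, with initial intensity B-score within 5 SD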
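Material: CHO-K1 cells stably expressing KCNQ1. Medium: assay buffer for compound exposure, DMSO matched across wells. Reagent: K+/Tl+ depolarizing stimulus. Compound dosing: single-concentration screen. Times: 37 °C overnight plating, 90-min dark dye load, 20-min compound pretreatment. Technique: FluxOR Tl+ flux fluorescence.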
Kir21 inh – inhibitors of mouse Kir2.1 inward-rectifier potassium channel; HEK293-Kir2.1, FluxOR thallium flux fluorescence; active compounds read low; B-score at 10 µM; 310,000 tested, 0.85% active;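 active = fluorescence ratio B-score at or below minus 3 SD of library scores, with starting-brightness B-score within 2 SD, cut at about -4.2 in these data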;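 note: channel flux triggered by added potassium and thallium sulfate stimulus; B-score of peak minus minimum fluorescence over baseline after thallium stimulus; more negative B-score means stronger Kir2.1 block with less thallium influx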
KCNK9 block – KCNK9 potassium channel inhibitors, primary screen, HEK293 cells, thallium flux | 310,000 tested, 1.2% active | FluxOR thallium flux fluorescence; active compounds read low | B-score at 10 µM | Potassium channel subfamily K member 9 (Homo sapiens), Q9NPC2 | AID 488922, 2010;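 active = ratio B-score over 3 SD below the library mean, with starting fluorescence within 5 SD of its mean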;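 note: negative B-score means less thallium flux so channel inhibition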
KCNK3 confirm – retest of human KCNK3 channel inhibitors, confirmation, CHO cells, FluxOR thallium flux, triplicate; shares compounds with KCNK3 inh; 2,400 tested, 99% active; ratio percent of control, % at 10 µM; FluxOR fluorescence; 0% buffer, 100% carvedilol maximal block;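 active = ratio percent of control, averaged over triplicates, above buffer control mean plus 5 SD, cut at about 64% in these data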;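 note: ratio is the fluorescence rise from min to max over baseline after thallium stimulus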
KCNK3 noninduced – thallium flux inhibition in non-induced cells, primary screen, counter-screen for KCNK3 inhibitor project, cell-based, non-induced KCNK3 line, FluxOR thallium, triplicate; shares compounds with KCNK3 inh; non-induced KCNK3 parental cells; active compounds read low; thallium flux ratio (lower = more inhibition) at 10 µM; 2,400 tested, 40% active;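 active = thallium flux ratio, averaged over three wells, more than 5 SD below the buffer control mean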;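 note: host cells are CHO cells without KCNK3 induction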
Each line names hits and unclear results; the compound was inactive in the other large screens (follow-up assays come after a bar, where shown).

COc1ccc(OC)c(NC(=O)c2ccc(OC3CSC3)cc2)c1	KCNK3 inh -9.1 | KCNK3 confirm 102 | KCNK3 noninduced inactive
COc1ccc(Cl)cc1NC(=O)CN(C)C(=O)c1ccc(N2CCCCCC2)c([N+](=O)[O-])c1	KCNK3 inh -12 | KCNK3 confirm 107 | KCNK3 noninduced inactive
CC1CCc2ccccc2N1C(=O)c1cccs1 (stereo unspecified)	KCNK3 inh -8.9 | KCNK3 confirm 69 | KCNK3 noninduced inactive
CCN(CC)C(=O)C1CCCN(c2ccc([N+](=O)[O-])cc2/C=N/NC(=O)c2cccc(O)c2)C1 (stereo unspecified)	KCNK3 inh -14.3 | KCNK3 confirm 90.7 | KCNK3 noninduced inactive
COc1ccc(OC)c(Nc2nc(NCc3ccco3)c3ccccc3n2)c1	KCNK3 inh -16.5 | KCNK3 confirm 133.7 | KCNK3 noninduced 0.152
Cc1cc(O)c(C(C)C)cc1NC(=O)c1cccc(Cl)c1	KCNK3 inh -9 | KCNK3 confirm 109 | KCNK3 noninduced inactive
O=C(Nc1ccc(N2CCCC2)c(Cl)c1)c1ccc2c(c1)OCCO2	none
COn1c(=O)c(-c2cccs2)[n+]([O-])c2ccccc21	KCNK3 inh -10.4 | KCNK3 confirm 87.0 | KCNK3 noninduced 0.109
Cc1ccc(C)c(N2CCN(C(=O)CCC(=O)N3CCOc4ccc(Cl)cc43)CC2)c1	KCNK3 inh -10 | KCNK3 confirm 122 | KCNK3 noninduced 0.15
COc1ccc(-c2csc(N(CC3CCCO3)C(=O)c3cccs3)n2)cc1 (stereo unspecified)	KCNK3 inh -10 | KCNK3 confirm 117 | KCNK3 noninduced inactive
Cc1ccc(S(=O)(=O)N2CCOCC2)cc1NC(=O)COC(=O)CNC(=O)c1ccc(Cl)cc1Cl	KCNK3 inh -10 | KCNK3 confirm 87 | KCNK3 noninduced inactive
Cc1ccc(S(=O)(=O)N(C)CC(=O)N(CC(C)C)C2CCS(=O)(=O)C2)cc1 (stereo unspecified)	none
COC(=O)c1ccc(NS(=O)(=O)c2cc3c4c(c2)CCC(=O)N4CCC3)cc1	none
Cc1sc2ncn(CC(=O)NCc3ccco3)c(=O)c2c1-c1ccccc1	none
CCOc1ccc(CN(C)c2nc(-c3cccnc3)nc3ccccc23)cc1OC	KCNK3 inh -15.8 | KCNK3 confirm 104.3 | KCNK3 noninduced inactive
CSc1ncccc1C(=O)OCC(=O)N1CCc2ccccc21	none (no result: hERG protect, KCNQ1 inh, KCNQ1 act, Kir21 inh, KCNK9 block)
Cc1cccc(C)c1NC(=O)CN(C)CC(=O)Nc1ccc(F)c(Cl)c1	KCNK3 inh -11.6 | KCNK3 confirm 81.7 | KCNK3 noninduced inactive
CC(C)Oc1cccc(C(=O)O)c1	none
Cc1cc(NC(=O)Cc2ccccc2[N+](=O)[O-])no1	none
COc1ccc(-c2c(C#N)c(SCc3c(C)noc3C)nc3c2C(=O)CC(C)(C)C3)cc1	none
COc1cc(Cl)c(C)cc1NC(=O)CSc1ccccc1	KCNK3 inh -9.39 | KCNK3 confirm 113.0 | KCNK3 noninduced inactive
O=C(c1ccc(S(=O)(=O)N2CCCCCC2)cc1)N1CCN(c2ccccc2F)CC1	none
CCN(CC)S(=O)(=O)c1cc(NC(=S)NC(=O)C2CCCC2)ccc1C	KCNK3 inh -15.6 (no result: hERG protect, KCNQ1 inh, KCNQ1 act, Kir21 inh, KCNK9 block) | KCNK3 confirm 101.0 | KCNK3 noninduced inactive
Cc1cccc(N2CCN(C(=O)CSc3nnnn3C3CC3)CC2)c1C	none (no result: hERG protect, KCNQ1 inh, KCNQ1 act, Kir21 inh, KCNK9 block)
CC(=O)NNC(=S)NC(=O)c1cccc([N+](=O)[O-])c1	none
C/C(=N\NC(=O)c1cccc(Br)c1)c1ccc(Br)cc1	none
COc1ccc(NC(=O)c2cc3ccccc3cc2OC)cc1	KCNK3 inh -11 | KCNK3 confirm 112 | KCNK3 noninduced inactive
COc1cccc(O)c1CN1CCC(C(=O)Nc2ccc(-c3cccc(C)c3)cc2)CC1	KCNK3 inh -11.3, KCNQ1 inh 6 | KCNK3 confirm 124.7 | KCNK3 noninduced inactive
Nc1[nH]c2cc([N+](=O)[O-])ccc2c1-c1ccccn1	KCNK3 inh -10.3 | KCNK3 confirm 115.3 | KCNK3 noninduced 0.136
Nc1ccc(N=Nc2ccccc2O)c(N)c1	none
COc1ccc(OC)c(NC(=O)c2sc3ncnc(N4CCN(c5ccccn5)CC4)c3c2C)c1	KCNK3 inh -9.13 | KCNK3 confirm 104.3 | KCNK3 noninduced inactive
O=C(COCC(=O)Nc1cccc(C(F)(F)F)c1)Nc1cccc(C(F)(F)F)c1	none
CCOC(=O)CCSc1nc(C(C)(C)C)cc(C(F)(F)F)c1C#N	KCNK3 inh -8.9, KCNQ1 inh 6 | KCNK3 confirm 131 | KCNK3 noninduced 0.13
Cc1nc(N2CCN(c3ccccn3)CC2)c2c(C)c(C(=O)N3CCN(c4cccc(Cl)c4)CC3)sc2n1	KCNK3 inh -9.4 | KCNK3 confirm 97 | KCNK3 noninduced inactive
COc1ccc(C)cc1NC(=O)c1nn(C)c(C(=O)Nc2cc(C)ccc2OC)c1[N+](=O)[O-]	KCNK3 inh -9.01 | KCNK3 confirm 81.3 | KCNK3 noninduced inactive
COc1cccc(OCc2cc(C(=O)NCCc3cccc(C)n3)no2)c1	none
CCOC(=O)C1=C(C)OC(N)=C(C#N)C1c1cc2c(cc1[N+](=O)[O-])OCO2 (stereo unspecified)	none
CCOC(=O)c1ccc(CC(=O)c2ccc(O)cc2O)o1	none
COc1ccccc1C(=O)Nc1ccccc1SC(=O)c1ccccc1OC	KCNK3 inh -9.41, KCNK9 block -12.9 | KCNK3 confirm 112.7 | KCNK3 noninduced inactive
Cc1cc(NC(=O)c2cc3ccccc3o2)ccc1NC(=O)c1ccccc1	KCNK3 inh -10 | KCNK3 confirm inactive | KCNK3 noninduced inactive
CCOC(=O)c1c(C)[nH]c(C)c1C(=O)COC(=O)c1c(OC)cccc1OC	none
CCCCn1c(-c2sccc2C)n[nH]c1=S	none
O=C(CSc1nc2ccccc2c(=O)n1Cc1ccco1)c1ccccc1	KCNK3 inh -11 | KCNK3 confirm 91 | KCNK3 noninduced inactive
Cc1ccc(CNC(=O)Cn2c(=O)oc3ccccc32)o1	KCNK3 inh -11.8 | KCNK3 confirm 76.7 | KCNK3 noninduced inactive
Cc1c(C(C)(C)C)sc(=NC(=O)c2ccccc2O)n1C	KCNK3 inh -9.7 | KCNK3 confirm 65 | KCNK3 noninduced inactive
